Measurements taken from ChEMBL document CHEMBL4513216, “Probing the Open Global Health Chemical Diversity Library for Multistage-Active Starting Points for Next-Generation Antimalarials” (ACS Infect Dis, 2020).

Experiment: Toxicity liver stage against HepG2, at 10uM
Type: cell-based
Parameters: test concentration 10 uM, cell line HepG2-A16-CD81EGFP
Details: human, HepG2-A16-CD81EGFP cells; read-out: INHIBITION
In short: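 Uninfected HepG2-A16-CD81EGFP cells, 3 × 10^3 per well, 1536-well, plated on prespotted compound at 10 μM final, parasite-free screening media added to match infected plates; puromycin 10 μM positive, DMSO 0.5% negative; run in parallel with 48 h PbLuc assay at 37 °C, 5% CO2; viability by CellTiter-Glo luminescence, normalized to controls.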
`Cc1ncsc1C(=O)NC1CCN(CCC(=O)Nc2ccccc2)CC1` showed a cytotoxicity at 10 µM of -1.39%. Molecule `Cc1cc(NC(=O)Cn2ncc(Br)c2C)no1` has a cytotoxicity at 10 µM of 4.12%. In the case of `COCCNC(=O)[C@@H]1CC[C@@H]2[C@@H](CCN2Cc2cnn(C)c2)O1`, the cytotoxicity at 10 µM is reported as -12.2%. For `COc1ccc2c(c1)NC(=O)C2OC(=O)CCc1ccc(F)cc1` (centres undefined), the cytotoxicity at 10 µM was -4.71%. With `Cc1cc(-c2cc(F)ccc2C(=O)O)nc(C2CCCCN2C(C)C)n1` (centres undefined) the cytotoxicity at 10 µM was -3.42%. Work on `CN(C)c1ccc(NC(=O)N2CCc3sccc3C2)cn1` yielded a cytotoxicity at 10 µM of -4.16%. Molecule `CCCN(C)CC1CCN(c2ncc(Br)cn2)C1` (centres undefined) has a cytotoxicity at 10 µM of -6.68%. Work on `O=C(c1ccc(F)c(F)c1)N1CCC[C@]2(C[C@@H](OCC3CC3)CO2)C1` yielded a cytotoxicity at 10 µM of -70.1%. `O=C(COc1ccc2c(c1)CCCC2=O)NCc1ccco1` showed a cytotoxicity at 10 µM of 3.39%. In the case of `Cc1nn(CC(=O)N2CCC(Nc3cccnn3)CC2)c(C)c1Cl`, the cytotoxicity at 10 µM is reported as -12%. Work on `O=C(C[C@@H]1COC[C@H]2CN(CC3CCOCC3)C[C@@H]12)N1CCCCO1` yielded a cytotoxicity at 10 µM of 7.49%. In the case of `Cc1cccc(C2(C(=O)NS(=O)(=O)c3cnn(C)c3)CCCC2)c1`, the cytotoxicity at 10 µM is reported as -3.62%. Work on `c1cncc(-c2noc(CNC3CCCN(c4cccnn4)C3)n2)c1` (centres undefined) yielded a cytotoxicity at 10 µM of 3.26%. Molecule `CCc1nccn1C1CCCN(C(=O)c2cncnc2C)C1` (centres undefined) has a cytotoxicity at 10 µM of -11.8%. With `Cc1cc(CN2CCOC(CN(C)C)C2)no1` (centres undefined) the cytotoxicity at 10 µM was -0.759%. `COc1cccc2c1ccn2CCNC(=O)C1CCC1` showed a cytotoxicity at 10 µM of -3.54%. For `O=S(=O)(C1CC1)N1CCO[C@H]2[C@H](OCC3CC3)CC[C@@H]21`, the cytotoxicity at 10 µM was 5.61%. `CCC(NC(=O)c1cc(NC(C)=O)ccc1Cl)c1cc(C)ccn1` (centres undefined) gave a cytotoxicity at 10 µM of -16.5%. Molecule `CCc1nc(CN2CCCC(NCc3cccc(C(N)=O)c3)C2)no1` (centres undefined) has a cytotoxicity at 10 µM of 1.56%. For `c1ccc(CN2CCC(CCNc3ncnc4c3CCNCC4)C2)cc1` (centres undefined), the cytotoxicity at 10 µM was -0.16%. `COc1cc(-c2nc3c([nH]2)CCCNC3=O)ccc1OC(C)C` showed a cytotoxicity at 10 µM of 13.3%. In the case of `Cc1ccccc1N1CCN(C(=O)c2cnc(C3CC3)nc2)C(C)C1` (centres undefined), the cytotoxicity at 10 µM is reported as 2.09%. Work on `O=C1COc2ccc(S(=O)(=O)NCC3CCCO3)c3c2N1CCC3` (centres undefined) yielded a cytotoxicity at 10 µM of -4.2%. `O=C([C@@H]1C[C@@H]2CCN(C3CCOCC3)C[C@@H]2O1)N1CCOCC1` gave a cytotoxicity at 10 µM of 7.34%. With `CC(C)COC(=O)N1CCCN(C(=O)c2ccnc(N(C)C)c2)CC1` the cytotoxicity at 10 µM was -15.1%. `FC(F)Sc1ccc(NCc2nnc(C3CC3)o2)cc1` showed a cytotoxicity at 10 µM of 14.7%. `CCCc1n[nH]c(C2CN(CCNS(C)(=O)=O)CCO2)n1` (centres undefined) showed a cytotoxicity at 10 µM of -0.975%. With `Cc1ccccc1S(=O)(=O)N1CCC(c2[nH]ncc2C)C1` (centres undefined) the cytotoxicity at 10 µM was -21.1%. `COC[C@@H]1CC[C@H]2[C@H](CCN2C(=O)c2ccncc2F)O1` gave a cytotoxicity at 10 µM of -8.82%. `Cc1nc(C2CCCN2Cc2nccn2CC(F)(F)F)no1` (centres undefined) gave a cytotoxicity at 10 µM of -16.5%. In the case of `Cc1noc2nc(C3CCN(CC4CCCCC4)CC3)cc(C(F)F)c12`, the cytotoxicity at 10 µM is reported as -0.335%. For `Cc1cccc(COc2ccc(NC(=O)C(C)NC(N)=O)c(C)c2)c1` (centres undefined), the cytotoxicity at 10 µM was -28%. With `CS(=O)(=O)N[C@@H]1CN(C(=O)c2ccccn2)[C@@H]2CCCO[C@@H]21` the cytotoxicity at 10 µM was 4.3%. Work on `COC1CCN(C(=O)c2nn(-c3ccc(C(C)C)cc3)cc2O)CC1` yielded a cytotoxicity at 10 µM of -42.9%. With `COc1cc(CC(=O)Nc2cccc(C(=O)N(C)C)n2)ccc1C` the cytotoxicity at 10 µM was 2.25%. Molecule `Cc1ccc(NC(=O)N2CCCC2)c(OCC2CCCO2)c1` (centres undefined) has a cytotoxicity at 10 µM of 6.36%. `CCc1ncc(C(=O)N2CCOCC2c2c(C)n[nH]c2C)s1` (centres undefined) showed a cytotoxicity at 10 µM of -5.61%. For `CC(=O)N(C)Cc1ccccc1NCc1c(C)cccc1C`, the cytotoxicity at 10 µM was -4.54%. `Cc1cccc(CN2CCC(c3nnsc3S(C)(=O)=O)CC2)c1` gave a cytotoxicity at 10 µM of 1.86%. With `O=C1CC(c2ccccc2)C2(CCN(Cc3ccncc3)CC2)N1` (centres undefined) the cytotoxicity at 10 µM was -4.72%. Molecule `COc1cccc(CN2CC(O)CN(C(=O)C3CCC3)CC2=O)c1OC` (centres undefined) has a cytotoxicity at 10 µM of 4.43%. Molecule `CCn1ncc2c1C(COC)CN(Cc1ccc(F)cc1)C2` (centres undefined) has a cytotoxicity at 10 µM of 12.4%. Work on `COc1cccc(-n2cc3[nH]c(=O)n(Cc4cccc(F)c4)n3c2=O)c1` yielded a cytotoxicity at 10 µM of 0.647%. `Fc1cccc2[nH]c(CN3CCc4cncnc4C3)nc12` showed a cytotoxicity at 10 µM of -1.03%.
